Legend:
Bacillus subtilis = assay: Antibacterial activity against Bacillus subtilis at 50 mg/disk after 24 to 28 hrs by agar disk diffusion method; assay type: functional
Lactococcus lactis = assay: Antibacterial activity against Streptococcus lactis at 50 mg/disk after 24 to 28 hrs by agar disk diffusion method; assay type: functional
Escherichia coli = assay: Antibacterial activity against Escherichia coli at 50 mg/disk after 24 to 28 hrs by agar disk diffusion method; assay type: functional
Pseudomonas aeruginosa = assay: Antibacterial activity against Pseudomonas aeruginosa at 50 mg/disk after 24 to 28 hrs by agar disk diffusion method; assay type: functional
Candida albicans = assay: Antifungal activity against Candida albicans at 50 mg/disk after 5 days by agar disk diffusion method; assay type: functional
Nakaseomyces glabratus = assay: Antifungal activity against Candida glabrata at 50 mg/disk after 5 days by agar disk diffusion method; assay type: functional
HepG2 [1] = assay: Antitumor activity against human HepG2 cells xenografted in Swiss albino mouse assessed as increase of mouse survival at 10 ug/kg, ip for 10 days (reference value: 22 +/- 1.90 day); assay type: functional
HepG2 [2] = assay: Antitumor activity against human HepG2 cells xenografted in Swiss albino mouse assessed as increase mouse life span at 10 ug/kg, ip for 10 days relative to control; assay type: functional
HeLa [3] = assay: Antitumor activity against human HeLa cells xenografted in Swiss albino mouse assessed as increase of mouse survival at 10 ug/kg, ip for 10 days (reference value: 22 +/- 1.90 day); assay type: functional
HeLa [4] = assay: Antitumor activity against human HeLa cells xenografted in Swiss albino mouse assessed as increase mouse life span at 10 ug/kg, ip for 10 days relative to control; assay type: functional
Mus musculus [5] = assay: Acute toxicity in human HepG2 cells xenografted ip dosed Swiss albino mouse assessed as mortality measured up to 2 weeks; assay type: organism-based; settings: in vivo, 336 h
Outline: (§1)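 Adult Swiss albino mice were fasted 12 h and randomised into groups of 10. Each group got one i.p. dose from a graded series, given at 1 ml/kg body weight; controls got vehicle alone. Food and water were returned right after dosing. Mortality was followed for up to two weeks, and LD50 was taken as the dose giving 50% mortality.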

Mus musculus [6] = assay: Acute toxicity in human HeLa cells xenografted ip dosed Swiss albino mouse assessed as mortality measured up to 2 weeks; assay type: organism-based; settings: in vivo, 336 h; outline: as §1

Row | Compound | diameter of the inhibition zone (DIZ) (Bacillus subtilis) [mm] | diameter of the inhibition zone (DIZ) (Lactococcus lactis) [mm] | diameter of the inhibition zone (DIZ) (Escherichia coli) [mm] | diameter of the inhibition zone (DIZ) (Pseudomonas aeruginosa) [mm] | diameter of the inhibition zone (DIZ) (Candida albicans) [mm] | diameter of the inhibition zone (DIZ) (Nakaseomyces glabratus) [mm] | Survival (HepG2 [1]) [days] | Activity (HepG2 [2]) [%] | Survival (HeLa [3]) [days] | Activity (HeLa [4]) [%] | LD50 (Mus musculus [5]) [mg/kg] | LD50 (Mus musculus [6]) [mg/kg] | inhibition zone (IZ) (Nakaseomyces glabratus) [mm]
1 | CSc1nc2c(c(=O)[nH]1)C(c1ccc([N+](=O)[O-])cc1)C1=C(CC(C)(C)CC1=O)N2[C@@H]1O[C@H](CO)[C@H](O)[C@H](O)[C@H]1O (some centres not stated) | 21 | 20 | 22 | 22 | 8 | 7 | – | – | – | – | – | – | –
2 | CSc1nc2c(c(=O)n1C)C(c1ccc([N+](=O)[O-])cc1)C1=C(CC(C)(C)CC1Cl)N2 (configuration not stated) | 14 | 13 | 15 | 14 | 10 | 9 | 33 | 48 | 31 | 45 | 0.1 | 0.103 | –
3 | Cc1cn2c(=O)c3c(nc2n1N)NC1=C(C(=O)CC(C)(C)C1)C3c1ccc([N+](=O)[O-])cc1 (configuration not stated) | 19 | 22 | 24 | 23 | 9 | 10 | 37 | 56 | 34 | 51 | 0.093 | 0.09 | –
4 | CC1(C)CC(=O)C2=C(C1)Nc1nc(NN)[nH]c(=O)c1C2c1ccc([N+](=O)[O-])cc1 (configuration not stated) | 15 | 15 | 15 | 15 | 9 | 8 | 28 | 31 | 29 | 38 | 0.089 | 0.1 | –
5 | CSc1nc2c(c(=O)[nH]1)C(c1ccc([N+](=O)[O-])cc1)C1=C(CC(C)(C)CC1=O)N2 (configuration not stated) | 13 | 14 | 13 | 14 | 7 | 8 | – | – | – | – | – | – | –
6 | CC1(C)CC(=O)C2=C(C1)Nc1nc(Nn3c(=O)c4cc5c(=O)n(Nc6nc7c(c(=O)[nH]6)C(c6ccc([N+](=O)[O-])cc6)C6=C(CC(C)(C)CC6=O)N7)c(=O)c5cc4c3=O)[nH]c(=O)c1C2c1ccc([N+](=O)[O-])cc1 (configuration not stated) | 22 | 25 | 23 | 22 | 13 | 12 | 38 | 58 | 29 | 53 | 0.099 | 0.099 | –
7 | CC1(C)CC(=O)C2=C(C1)Nc1nc3n(N)c(-c4ccccc4)cn3c(=O)c1C2c1ccc([N+](=O)[O-])cc1 (configuration not stated) | 20 | 20 | 23 | 23 | 8 | 6 | – | – | – | – | – | – | –
8 | CSc1nc2c(c(=O)[nH]1)C(c1ccc([N+](=O)[O-])cc1)C1=C(CC(C)(C)CC1=O)N2[C@@H]1OC[C@@H](O)[C@@H](O)[C@@H]1O (some centres not stated) | 20 | 18 | 24 | 23 | 7 | 8 | 37 | 60 | 38 | 66 | 0.11 | 0.116 | –
9 | CSc1nc2c(c(=O)[nH]1)C(c1ccc([N+](=O)[O-])cc1)C1=C(CC(C)(C)CC1=O)N2[C@@H]1O[C@H](CO)[C@@H](O)[C@H](O)[C@H]1O (some centres not stated) | 21 | 19 | 23 | 23 | 8 | 9 | 38 | 60 | 36 | 61 | 0.115 | 0.119 | –
10 | CC1(C)CC(=O)C2=C(C1)Nc1nc(N)[nH]c(=O)c1C2c1ccc([N+](=O)[O-])cc1 (configuration not stated) | 25 | 20 | 27 | 23 | 9 | 9 | 35 | 49 | 31 | 50 | 0.095 | 0.09 | –
11 | CC1(C)CC(=O)C2=C(C1)Nc1nc(N/N=C\c3ccc(Cl)cc3)[nH]c(=O)c1C2c1ccc([N+](=O)[O-])cc1 (configuration not stated) | 16 | 17 | 18 | 17 | 7 | 6 | 37 | 53 | 32 | 50 | 0.096 | 0.09 | –
12 | COc1ccc(/C=N\Nc2nc3c(c(=O)[nH]2)C(c2ccc([N+](=O)[O-])cc2)C2=C(CC(C)(C)CC2=O)N3)cc1 (configuration not stated) | 15 | 16 | 17 | 16 | 7 | 8 | – | – | – | – | – | – | –
13 | Cc1n[nH]c2nc3c(c(=O)n12)C(c1ccc([N+](=O)[O-])cc1)C1=C(CC(C)(C)CC1=O)N3 (configuration not stated) | 18 | 21 | 18 | 22 | 11 | 11 | – | – | – | – | – | – | –
14 | CSc1nc2c(c(=O)[nH]1)C(c1ccc([N+](=O)[O-])cc1)C1=C(CC(C)(C)CC1=O)N2[C@@H]1O[C@H](COC(C)=O)[C@@H](OC(C)=O)[C@@H]1OC(C)=O (some centres not stated) | 19 | 20 | 21 | 23 | 8 | 9 | – | – | – | – | – | – | –
15 | CCn1cc(C(=O)O)c(=O)c2ccc(C)nc21 [NALIDIXIC ACID] | 25 | 25 | 25 | 25 | – | – | – | – | – | – | – | – | –
16 | CSc1nc2c(c(=O)[nH]1)C(c1ccc([N+](=O)[O-])cc1)C1=C(CC(C)(C)CC1=O)N2[C@@H]1O[C@H](COC(C)=O)[C@H](OC(C)=O)[C@H](OC(C)=O)[C@H]1OC(C)=O (some centres not stated) | 20 | 19 | 25 | 23 | 7 | 8 | – | – | – | – | – | – | –
17 | CC1(C)CC(=O)C2=C(C1)Nc1nc3[nH]ncn3c(=O)c1C2c1ccc([N+](=O)[O-])cc1 (configuration not stated) | 20 | 20 | 19 | 18 | 9 | 9 | 31 | 55 | 30 | 51 | 0.1 | 0.098 | –
18 | CC1(C)CC(=O)C2=C(C1)Nc1nc(N/N=C\c3ccccc3)[nH]c(=O)c1C2c1ccc([N+](=O)[O-])cc1 (configuration not stated) | 17 | 18 | 17 | 16 | 7 | 6 | – | – | – | – | – | – | –
19 | NYSTATIN | – | – | – | – | – | – | – | – | – | – | – | – | 20
20 | CC1(C)CC(=O)C2=C(C1)Nc1nc3[nH]nnn3c(=O)c1C2c1ccc([N+](=O)[O-])cc1 (configuration not stated) | 23 | 18 | 20 | 19 | 12 | 10 | – | – | – | – | – | – | –

Reference: ChEMBL document CHEMBL1649351, “Synthesis, in vitro antimicrobial and in vivo antitumor evaluation of novel pyrimidoquinolines and its nucleoside derivatives” (Eur J Med Chem, 2011)
